Assay results from ChEMBL document CHEMBL1144277, “Acyl sulfonamide anti-proliferatives. Part 2: activity of heterocyclic sulfonamide derivatives” (Bioorg Med Chem Lett, 2005).

Experiments:
HCT-116 [1] = experiment: Zone of inhibition by the compound against HCT116 human tumor cells at dose of 200 ug/disk; assay type: functional
How it was run: (§1)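 HCT116 colon carcinoma cells in a soft-agar disk diffusion assay, giving a qualitative measure of cytotoxicity. The test agent is applied on a disk at the stated µg per disk. The zone of inhibition is read in zone units (200 units = 6.5 mm), and a zero zone means no inhibition.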

[2] = Zone of inhibition by the compound against Normal fibroblasts at dose of 190 ug/disk; Range 0-350; assay type: functional
How it was run: (§2)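 Soft-agar disk diffusion assay on L1210 leukemia cells or normal fibroblasts, with the agent applied on a disk at the stated µg per disk. The zone of inhibition is recorded in zone units (200 units = 6.5 mm), and a zero zone denotes no inhibition.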

L1210 [3] = experiment: Zone of inhibition by the compound against L1210 Cells at dose of 190 ug/disk; No inhibition; assay type: functional, Mus musculus; how it was run: as §2
HCT-116 [4] = experiment: Zone of inhibition by the compound against HCT116 human tumor cells at dose of 190 ug/disk; assay type: functional; how it was run: as §1
[5] = Inhibitory concentration against Vascular Endothelial Growth Factor dependent Human Umbilical Vascular Endothelial Cells (VEGF-HUVEC); assay type: functional
How it was run: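 Anti-proliferative IC50 measured in HUVEC whose growth depends on VEGF; reported values are means of at least three experiments.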

[6] = Zone of inhibition by the compound against Normal fibroblasts at dose of 210 ug/disk; Range 0-370; assay type: functional; how it was run: as §2
L1210 [7] = experiment: Zone of inhibition by the compound against L1210 Cells at dose of 210 ug/disk;; assay type: functional, Mus musculus; how it was run: as §2
HCT-116 [8] = experiment: Zone of inhibition by the compound against HCT116 human tumor cells at dose of 210 ug/disk; assay type: functional; how it was run: as §1
HCT-116 [9] = experiment: Zone of inhibition by the compound against HCT116 human tumor cells at dose of 115 ug/disk; assay type: functional; how it was run: as §1
[10] = Zone of inhibition by the compound against Normal fibroblasts at dose of 200 ug/disk; Range 0-400; assay type: functional; how it was run: as §2
L1210 [11] = experiment: Zone of inhibition by the compound against L1210 Cells at dose of 200 ug/disk; No inhibition; assay type: functional, Mus musculus; how it was run: as §2
[12] = Zone of inhibition by the compound against Normal fibroblasts at dose of 210 ug/disk; Range 0-400; assay type: functional; how it was run: as §2
L1210 [13] = experiment: Zone of inhibition by the compound against L1210 Cells at dose of 210 ug/disk; No inhibition; assay type: functional, Mus musculus; how it was run: as §2
L1210 [14] = experiment: Zone of inhibition by the compound against L1210 Cells at dose of 210 ug/disk; Range 0-60; assay type: functional, Mus musculus; how it was run: as §2
[15] = Zone of inhibition by the compound against Normal fibroblasts at dose of 210 ug/disk; Range 0-330; assay type: functional; how it was run: as §2
L1210 [16] = experiment: Zone of inhibition by the compound against L1210 Cells at dose of 200 ug/disk; Range 0-250; assay type: functional, Mus musculus; how it was run: as §2
[17] = Zone of inhibition by the compound against Normal fibroblasts at dose of 210 ug/disk; Range 0-270; assay type: functional; how it was run: as §2
L1210 [18] = experiment: Zone of inhibition by the compound against L1210 Cells at dose of 210 ug/disk; Range 200-270; assay type: functional, Mus musculus; how it was run: as §2
HCT-116 [19] = experiment: Zone of inhibition by the compound against HCT116 human tumor cells at dose of 210 ug/disk; Range 470-530; assay type: functional; how it was run: as §1

| Compound | IC50 [5] [nM] | other results |
| --- | --- | --- |
| O=C(NS(=O)(=O)c1ccc(Cl)cc1)c1ccc(Cl)cc1Cl |  | Zone of inhibition (HCT-116 [1]): 660 zone of inhibition units |
| O=C(NS(=O)(=O)c1cccs1)c1ccc(Cl)cc1Cl | 540 | Zone of inhibition [2]: 350 zone of inhibition units; Zone of inhibition (L1210 [3]): 0 zone of inhibition units; Zone of inhibition (HCT-116 [4]): 490 zone of inhibition units |
| O=C(NS(=O)(=O)c1ccc2ccsc2c1)c1ccc(Cl)cc1Cl | 640 |  |
| O=C(NS(=O)(=O)c1cc(Br)c(Br)s1)c1ccc(Cl)cc1Cl | 220 |  |
| O=C(NS(=O)(=O)c1cc2ccccc2s1)c1ccc(Cl)cc1Cl | 960 | Zone of inhibition [6]: 370 zone of inhibition units; Zone of inhibition (L1210 [7]): 100 zone of inhibition units; Zone of inhibition (HCT-116 [8]): 500 zone of inhibition units |
| O=C(NS(=O)(=O)c1ccc(Cl)c(Cl)c1)c1ccc(Cl)cc1Cl |  | Zone of inhibition (HCT-116 [1]): 560 zone of inhibition units |
| CCc1nc(S(=O)(=O)NC(=O)c2ccc(Cl)cc2Cl)c[nH]1 | > 20000 |  |
| O=C(NS(=O)(=O)c1ccc2sccc2c1)c1ccc(Cl)cc1Cl | 620 |  |
| N#Cc1ccc(S(=O)(=O)NC(=O)c2ccc(Cl)cc2Cl)s1 | 3160 |  |
| O=C(NS(=O)(=O)c1ccccc1)c1ccc(Cl)cc1Cl |  | Zone of inhibition (HCT-116 [9]): 700 zone of inhibition units |
| O=C(NS(=O)(=O)c1ccc2c(c1)OCO2)c1ccc(Cl)cc1Cl | 480 | Zone of inhibition [10]: 400 zone of inhibition units; Zone of inhibition (HCT-116 [1]): 610 zone of inhibition units; Zone of inhibition (L1210 [11]): 0 zone of inhibition units |
| O=C(NS(=O)(=O)c1cccc2cc[nH]c12)c1ccc(Cl)cc1Cl | 3040 |  |
| CCc1ccc(S(=O)(=O)NC(=O)c2ccc(Cl)cc2Cl)s1 | 310 |  |
| O=C(NS(=O)(=O)c1ccc2c(c1)CCO2)c1ccc(Cl)cc1Cl | 430 | Zone of inhibition [12]: 400 zone of inhibition units; Zone of inhibition (HCT-116 [8]): 680 zone of inhibition units; Zone of inhibition (L1210 [13]): 0 zone of inhibition units |
| Cc1ccc(S(=O)(=O)NC(=O)c2ccc(Cl)cc2Cl)s1 | 600 |  |
| CN1CCc2ccc(S(=O)(=O)NC(=O)c3ccc(Cl)cc3Cl)cc21 | 1540 | Zone of inhibition (L1210 [14]): 60 zone of inhibition units; Zone of inhibition [15]: 330 zone of inhibition units; Zone of inhibition (HCT-116 [8]): 630 zone of inhibition units |
| O=C(NS(=O)(=O)c1cc2ccccc2o1)c1ccc(Cl)cc1Cl | 970 |  |
| COc1ccc(S(=O)(=O)NC(=O)c2ccc(Cl)cc2Cl)s1 | 680 |  |

| Compound | IC50 [5] [nM] | other results |
| --- | --- | --- |
| COC(=O)c1ccc(S(=O)(=O)NC(=O)c2ccc(Cl)cc2Cl)s1 | 1390 |  |
| O=C(NS(=O)(=O)c1cnc(Cl)s1)c1ccc(Cl)cc1Cl | 1090 |  |
| COc1ncc(S(=O)(=O)NC(=O)c2ccc(Cl)cc2Cl)s1 | 540 |  |
| O=C(NS(=O)(=O)c1ccc2c(c1)OCCO2)c1ccc(Cl)cc1Cl | 400 | Zone of inhibition [10]: 400 zone of inhibition units; Zone of inhibition (L1210 [16]): 250 zone of inhibition units; Zone of inhibition (HCT-116 [1]): 580 zone of inhibition units |
| O=C(NS(=O)(=O)c1ccc(Cl)s1)c1ccc(Cl)cc1Cl | 360 |  |
| O=C(NS(=O)(=O)c1cccc2sccc12)c1ccc(Cl)cc1Cl | 3300 |  |
| O=C(NS(=O)(=O)c1ccc2ccoc2c1)c1ccc(Cl)cc1Cl | 590 |  |
| CCc1ncc(S(=O)(=O)NC(=O)c2ccc(Cl)cc2Cl)s1 | 600 |  |
| O=C(NS(=O)(=O)c1cc(Cl)c(Br)s1)c1ccc(Cl)cc1Cl | 760 |  |
| O=C(NS(=O)(=O)c1cc(Br)cs1)c1ccc(Cl)cc1Cl | 600 |  |
| O=C(NS(=O)(=O)c1ccc2ccccc2c1)c1ccc(Cl)cc1Cl | 800 | Zone of inhibition [17]: 270 zone of inhibition units; Zone of inhibition (L1210 [18]): 270 zone of inhibition units; Zone of inhibition (HCT-116 [19]): 530 zone of inhibition units |
| O=C(NS(=O)(=O)c1ccsc1)c1ccc(Cl)cc1Cl | 1270 |  |
| O=C(NS(=O)(=O)c1cccc2ccoc12)c1ccc(Cl)cc1Cl | 5210 |  |
| Cc1csc(S(=O)(=O)NC(=O)c2ccc(Cl)cc2Cl)c1 | 700 |  |
| Cc1ncc(S(=O)(=O)NC(=O)c2ccc(Cl)cc2Cl)s1 | 1180 |  |
| O=C(NS(=O)(=O)c1cccc2ccsc12)c1ccc(Cl)cc1Cl | 4160 |  |
| O=C(NS(=O)(=O)c1ccc2cc[nH]c2c1)c1ccc(Cl)cc1Cl | 1870 |  |
| O=C(NS(=O)(=O)c1cc(Cl)cs1)c1ccc(Cl)cc1Cl | 390 |  |
